Bioassay records deposited in PubChem by several laboratories.
ALR H2O2 inh – blocks human ALR sulfhydryl oxidase activity; inhibition, % (test concentration not listed); P55789; AID 485317; actives 3.8% (n = 290,000); purified ALR, DTT oxidation, H2O2 HRP-luminol luminescence;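 active = mean replicate inhibition above about 79%, with every replicate also reaching it, limit read from the data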
Target sequence (P55789 whole entry, looked up): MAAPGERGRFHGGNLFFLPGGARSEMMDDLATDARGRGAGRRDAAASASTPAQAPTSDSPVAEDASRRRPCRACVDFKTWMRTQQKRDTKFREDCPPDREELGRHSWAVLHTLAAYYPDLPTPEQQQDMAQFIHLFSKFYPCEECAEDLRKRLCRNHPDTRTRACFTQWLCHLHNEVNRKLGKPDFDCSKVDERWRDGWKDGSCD
NS3 helicase inh – inhibitors of Hepatitis C virus NS3 helicase; NS3 helicase DNA unwinding, Cy5 molecular beacon fluorescence; inhibition, % at 10.9 µM; actives 0.56% (n = 290,000); AID 1800;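 active = inhibition above the mean of all tested compounds plus 3 SD, set per campaign, cut at about 35% in these data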;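 note: 0% = DMSO wells and 100% = thioflavine S control wells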
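test system = hepatitis C virus NS3 helicase domain fragment enzyme | reagent = annealed dual-labelled DNA beacon duplex, ATP-started | times = 1 h at 25 °C | detection = Cy5 fluorescence, 0 and 60 min reads | read-out basis = percent inhibition from t60/t0 fluorescence ratio | control set = DMSO and thioflavine S | replication = one well per compound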
EBNA-1 inhibitor – blocks EBNA-1 binding to DNA; inhibition, % at 14.8 µM; EBNA-1 DNA binding, fluorescence polarization; AID 1950; actives 0.34% (n = 300,000); in the data active = inhibition above about 28%
core dimer inh – blocks dimerization of HCV core protein. actives 0.33% (n = 300,000). AID 1899. inhibition, % at 5 µM. TR-FRET GST/Flag-core106 dimerization, 1536-well;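 active = inhibition above the mean of all tested compounds plus 3 SD, set per screening campaign, cut at about 45% in these data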
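Material: GST/Flag-tagged HCV core106 proteins. Incubation: 4 h, 22.5 °C incubation. Read-out basis: inhibition (%) from 671 over 617 nm ratio. Measured by: TR-FRET, excitation 340 nm, emission 617 and 671 nm.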
M18AAP inhibitor – blocks P. falciparum M18 aspartyl aminopeptidase. actives 1.2% (n = 290,000). AID 1822. inhibition, % at 7.35 µM. recombinant PfM18AAP, H-Glu-NHMec fluorogenic cleavage;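 active = inhibition above the campaign mean inhibition over all tested compounds plus 3 SD, cut at about 28% in these data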;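 note: 0% = plate median of test compound wells and 100% = 2 mM ZnCl2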
ZTA DNA inh – counter-screen for EBNA-1 inhibitors: inhibitors of Epstein-Barr virus ZTA; ZTA-DNA binding, fluorescence polarization; inhibition, % at 11 µM; actives 0.15% (n = 320,000); in the data active = inhibition above about 33%
Target sequence (P03206 whole entry, looked up): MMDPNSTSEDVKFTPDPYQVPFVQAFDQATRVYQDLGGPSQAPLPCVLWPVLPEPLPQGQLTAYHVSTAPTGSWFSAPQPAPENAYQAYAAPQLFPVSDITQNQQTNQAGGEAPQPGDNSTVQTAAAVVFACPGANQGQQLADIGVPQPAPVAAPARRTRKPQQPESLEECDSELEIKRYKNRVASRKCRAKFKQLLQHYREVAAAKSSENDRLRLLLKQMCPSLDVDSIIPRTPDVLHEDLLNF
An asterisk follows results filed as active. Rows were chosen to be rich in hits. Some 5.2% of all compounds tested hit in one or more screens of this group.

How did COc1ccc(/C=C/C(=O)NC(=S)NNC(=O)c2ccco2)cc1 do in these assays?
ALR H2O2 inh: 86*; NS3 helicase inh: 8; EBNA-1 inhibitor: -4; core dimer inh: -2; M18AAP inhibitor: 8; ZTA DNA inh: -17

How did Cc1c(N=Cc2cccs2)c(=O)n(-c2ccccc2)n1C do in these assays?
ALR H2O2 inh: 64; NS3 helicase inh: 1; EBNA-1 inhibitor: -6; core dimer inh: 0; M18AAP inhibitor: -2; ZTA DNA inh: 3

How did O=C(O)c1cccc2c3c([nH]c12)CCCC3 do in these assays?
ALR H2O2 inh: 87*; NS3 helicase inh: 7; EBNA-1 inhibitor: 1; core dimer inh: -1; M18AAP inhibitor: 2; ZTA DNA inh: 6

Results for Cc1onc(-c2c(F)cccc2Cl)c1C(=O)N=C(N)N1CCCC1 ?
ALR H2O2 inh: -11; NS3 helicase inh: 12; EBNA-1 inhibitor: -6; core dimer inh: 0; M18AAP inhibitor: 0; ZTA DNA inh: -11

Results for O=C(O)c1ccc(N2C(=O)/C(=C/c3ccc(-c4ccc([N+](=O)[O-])cc4)o3)C=C2c2ccccc2)cc1 ?
ALR H2O2 inh: 58; NS3 helicase inh: 40*; EBNA-1 inhibitor: 13; core dimer inh: 30; M18AAP inhibitor: 23; ZTA DNA inh: 9

Results for CCN(CC)c1ccc(NC(=O)c2cnc3ccccn3c2=O)c(C)c1 ?
ALR H2O2 inh: 99*; NS3 helicase inh: 3; EBNA-1 inhibitor: 4; core dimer inh: -4; M18AAP inhibitor: -3; ZTA DNA inh: -10

Results for CCOc1ccc(N(CC(=O)Nc2cc(Cl)ccc2C)S(C)(=O)=O)cc1 ?
ALR H2O2 inh: -7; NS3 helicase inh: -6; EBNA-1 inhibitor: 7; core dimer inh: -1; M18AAP inhibitor: 1; ZTA DNA inh: 0

How did Cc1cc(-c2n[nH]c(=S)n2/N=C/c2cccc(O)c2)n[nH]1 do in these assays?
ALR H2O2 inh: 96*; NS3 helicase inh: -1; EBNA-1 inhibitor: 4; core dimer inh: -1; M18AAP inhibitor: 6; ZTA DNA inh: -8

What do the screens show for `CCn1c(CNc2nc3ccccc3n2C(C)C)nc2ccccc21`?
ALR H2O2 inh: 98*; NS3 helicase inh: 1; EBNA-1 inhibitor: -10; core dimer inh: 2; M18AAP inhibitor: -4; ZTA DNA inh: 5

What do the screens show for `Cc1cc(C)c(C(=O)NC2CC(C)(C)Cc3c2cnn3-c2ccccc2)o1` (centres undefined)?
ALR H2O2 inh: 87*; NS3 helicase inh: -3; EBNA-1 inhibitor: -8; core dimer inh: 7; M18AAP inhibitor: -3; ZTA DNA inh: -16

How did CCC1CN(C(=O)N2CCC(C(=O)NCCc3ccc(OC)cc3OC)CC2)c2ccccc2O1 (centres undefined) do in these assays?
ALR H2O2 inh: -2; NS3 helicase inh: -4; EBNA-1 inhibitor: 2; core dimer inh: 2; M18AAP inhibitor: 1; ZTA DNA inh: -10

Results for N#Cc1ncccc1CCc1cccc(Cl)c1 ?
ALR H2O2 inh: -14; EBNA-1 inhibitor: 1; core dimer inh: 2; ZTA DNA inh: 1

What do the screens show for `CCOc1cc(/C=N/n2cnnc2)ccc1O`?
ALR H2O2 inh: 99*; NS3 helicase inh: -6; EBNA-1 inhibitor: 16; core dimer inh: -6; M18AAP inhibitor: 3; ZTA DNA inh: -9

Results for COC(=O)CSc1nc2ccc(N)cc2s1 ?
ALR H2O2 inh: 99*; NS3 helicase inh: -4; EBNA-1 inhibitor: 7; core dimer inh: 7; M18AAP inhibitor: -16; ZTA DNA inh: 7

How did COc1ccc(Nc2cccc3ccccc23)cc1 do in these assays?
ALR H2O2 inh: inconclusive; EBNA-1 inhibitor: -4; core dimer inh: -9; ZTA DNA inh: -21

What do the screens show for `Cc1cc(C)cc(N(CC(=O)N2CCN(Cc3ccccc3)CC2)S(=O)(=O)c2c(C)noc2C)c1`?
ALR H2O2 inh: 96*; NS3 helicase inh: -1; EBNA-1 inhibitor: 12; core dimer inh: -1; M18AAP inhibitor: -4; ZTA DNA inh: 7

Results for CCC(C(=O)Nc1ccccc1N1CCCC1)c1ccccc1 (centres undefined) ?
ALR H2O2 inh: 98*; NS3 helicase inh: 0; EBNA-1 inhibitor: -3; core dimer inh: 4; M18AAP inhibitor: 12; ZTA DNA inh: 0

Results for CC(=O)Nc1ccc(S(=O)(=O)NNC(=O)COc2ccc(C)cc2)cc1 ?
ALR H2O2 inh: -10; NS3 helicase inh: 1; EBNA-1 inhibitor: -8; core dimer inh: -10; M18AAP inhibitor: -1; ZTA DNA inh: -14

Results for N#C/C(=C\c1c(N2CCN(c3ccccc3)CC2)nc2ccccn2c1=O)C(N)=O ?
ALR H2O2 inh: 54; NS3 helicase inh: -2; M18AAP inhibitor: 5

Results for CCOc1ccccc1N(CC(=O)Nc1ccccc1C(=O)N1CCCC1)S(C)(=O)=O ?
ALR H2O2 inh: 0; NS3 helicase inh: 13; EBNA-1 inhibitor: -10; core dimer inh: -11; M18AAP inhibitor: -9; ZTA DNA inh: -32

How did Cc1ccc(CNC(=O)Cn2cc(C(F)(F)F)ccc2=O)cc1 do in these assays?
ALR H2O2 inh: 26; NS3 helicase inh: -4; EBNA-1 inhibitor: -3; core dimer inh: 0; M18AAP inhibitor: 2; ZTA DNA inh: -6

Results for O=C(O)c1cccc(N/N=C(\N=Nc2ccccc2)c2ccccc2)c1 ?
ALR H2O2 inh: 98*; EBNA-1 inhibitor: 6; core dimer inh: 3; ZTA DNA inh: 2

What do the screens show for `Cc1ccccc1N1CCN(S(=O)(=O)Cc2ccccc2)CC1`?
ALR H2O2 inh: -3; NS3 helicase inh: -8; EBNA-1 inhibitor: 7; core dimer inh: 15; M18AAP inhibitor: 3; ZTA DNA inh: -3

Results for COc1ccccc1/C=C/C=c1\sc2nc(=O)c(Cc3ccccc3)nn2c1=O ?
ALR H2O2 inh: -2; NS3 helicase inh: 13; EBNA-1 inhibitor: -1; core dimer inh: 61*; M18AAP inhibitor: 0; ZTA DNA inh: 9

What do the screens show for `CCn1c2ccccc2c2cc(NC(=O)C(C)C)ccc21`?
ALR H2O2 inh: 1; NS3 helicase inh: -2; EBNA-1 inhibitor: 4; core dimer inh: -3; M18AAP inhibitor: -5; ZTA DNA inh: 0

Results for CCOC(=O)N1CCC(NC(=O)CSCc2nc(-c3ccc(OC)cc3)oc2C)CC1 ?
ALR H2O2 inh: 86*; NS3 helicase inh: 0; EBNA-1 inhibitor: 12; core dimer inh: 6; M18AAP inhibitor: 0; ZTA DNA inh: 4

How did CCOC(=O)c1c(C)[nH]c(C)c1S(=O)(=O)N(C)CC(=O)N1CCN(c2ccc(OC)cc2)CC1 do in these assays?
ALR H2O2 inh: 25; NS3 helicase inh: 3; EBNA-1 inhibitor: -15; core dimer inh: -2; M18AAP inhibitor: 5; ZTA DNA inh: -8

Results for CCOc1ccc(C(=O)OCC(=O)NC2CCCCCCC2)cc1 ?
ZTA DNA inh: -4

How did CC(C)(C)N/C=C(\C#N)S(=O)(=O)c1ccc(Br)cc1 do in these assays?
ALR H2O2 inh: -4; NS3 helicase inh: -12; EBNA-1 inhibitor: 3; core dimer inh: -1; M18AAP inhibitor: 3; ZTA DNA inh: 13

Results for CC(C)Oc1ccc(CNS(=O)(=O)c2csc(C(N)=O)c2)cc1 ?
ALR H2O2 inh: -1; NS3 helicase inh: 4; EBNA-1 inhibitor: -8; core dimer inh: 5; M18AAP inhibitor: 1; ZTA DNA inh: 10
